Measured values collected from several papers.
Compare with care: the assays were run in different laboratories.
Effect on: metabolic stability
Host: human

O=C1c2ncc(COc3ccccc3)cc2CCN1c1ccc(F)cc1 — scaled CLint (liver microsomes): 1.14 L/h/kg
O=C(Nc1ccc(N2C(=O)c3cccc(Cl)c3C2=O)c(Cl)c1)c1ncccc1Cl — scaled CLint (liver microsomes; 1 µM; pH 7.4): 1.03 L/h/kg
Cc1cc([C@H]2C[C@H]3[C@@H](C)SC(N)=N[C@@]3(c3ccc(F)cc3F)CO2)on1 — scaled CLint (liver microsomes): < 0.48 L/h/kg
O=C(c1ccc(F)cc1)C1CCN(CCn2c(=O)[nH]c3ccccc3c2=O)CC1 — scaled CLint (liver microsomes): 2.69 L/h/kg
C[C@H]1SC(N)=N[C@@]2(c3ccc(F)cc3F)CO[C@@H](c3cnn(C)c3)C[C@@H]12 — scaled CLint (liver microsomes): < 0.48 L/h/kg
Cc1ccc(F)c2cc(C(=O)N[C@@H]3CCC[C@H](N4CCN(S(C)(=O)=O)CC4)C3)[nH]c12 — scaled CLint (hepatocytes; 0.5 µM; 2 h): 2.46 L/h/kg
Nc1nc(-c2cccc(NC(=O)Nc3cccc(-c4c[nH]c(N)n4)c3)c2)c[nH]1 — scaled CLint (liver microsomes; 5 µM; pH 7.4): < 1.25 L/h/kg
CC(F)(F)CN1Cc2cc(C(F)(F)F)ncc2C2=CN=C(NCc3c(F)ccc4c3CCO4)N3C=NC(C1=O)C23 (centres unmarked) — scaled CLint (liver microsomes; 100 µM; 30 min): 0.594 L/h/kg
CC(=O)N(C)C1CCN(c2cc(F)cc(NC(=O)c3cc4c(F)ccc(C)c4[nH]3)c2)C1 (centres unmarked) — scaled CLint (hepatocytes; 0.5 µM; 2 h): 3.84 L/h/kg
Cc1nc2ccc(C(=O)N3CCC4(CC3)Cc3cnn(C(C)C)c3C(O)C4)cc2[nH]1 (centres unmarked) — scaled CLint (liver microsomes): < 0.48 L/h/kg
Cc1coc([C@H]2C[C@H]3[C@@H](C)SC(N)=N[C@@]3(c3ccc(F)cc3F)CO2)n1 — scaled CLint (liver microsomes): < 0.48 L/h/kg
CC(=O)Nc1cc(Nc2cc(NC3CC3)n3ncc(C#N)c3n2)ccc1N1CCC[C@H](O)C1 — scaled CLint (hepatocytes; 1 µM; serum-free): 4.38 L/h/kg
Cn1cc([C@H]2C[C@H]3[C@@H](CF)SC(N)=N[C@@]3(c3ccc(F)cc3F)CO2)cn1 — scaled CLint (liver microsomes): < 0.48 L/h/kg
Nc1nc(-c2ccc(NC(=O)Nc3cccc(-c4c[nH]c(N)n4)c3F)cc2F)c[nH]1 — scaled CLint (liver microsomes; 5 µM; pH 7.4): < 1.25 L/h/kg
Cc1ccc(F)c2cc(C(=O)N[C@@H]3CCC[C@H](N4CCOCC4)C3)[nH]c12 — scaled CLint (hepatocytes; 0.5 µM; 2 h): 4.5 L/h/kg
COc1ccc2nc3cc(Cl)ccc3c(Nc3cc(CN4CCCC4)c(O)c(CN4CCCC4)c3)c2n1 — scaled CLint (hepatocytes; 1 µM): 0.228 L/h/kg
O=C1c2ccc(COc3ccccc3)nc2CCN1c1ccc(F)cc1 — scaled CLint (liver microsomes): 1.08 L/h/kg
Cc1coc([C@H]2C[C@H]3[C@@H](CF)SC(N)=N[C@@]3(c3ccc(F)cc3F)CO2)n1 — scaled CLint (liver microsomes): 1.67 L/h/kg
Nc1nc(-c2cc(F)cc(NC(=O)Nc3cc(F)cc(-c4c[nH]c(N)n4)c3)c2)c[nH]1 — scaled CLint (liver microsomes; 5 µM; pH 7.4): < 1.25 L/h/kg
CC(C)(C)n1cc2c(n1)C(O)CC1(CCN(C(=O)c3ccc4[nH]ncc4c3)CC1)O2 (centres unmarked) — scaled CLint (liver microsomes): < 0.528 L/h/kg
